MT1-MMP act inh: inhibitors of human MT1-MMP activation | P50281 | HT1080 RFP-PRO-GFP cells, GFP/RFP ratio fluorescence, overnight; percent of plate control window, DMSO zero | GFP/RFP ratio change, % at 20 µM | 360,000 compounds, 0.061% hits | AID 651647;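 active means GFP/RFP ratio change of at least 30% with cell ATP level not reduced by more than half and red fluorescence within 50% of control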
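Material: RFP-PRO-GFP reporter HT1080 cells. Dosing: single-point 20 µM compound, 1% DMSO. Controls: DMSO and RFP-L50D-GFP cell wells. Timing: cells overnight before dosing, compound overnight, 37 °C, 5% CO2. Measure: GFP/RFP fluorescence ratio.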
PolyA inhibitor: inhibitors of polyadenylation in S. cerevisiae; S. cerevisiae SKY197-pL101 polyadenylation reporter, beta-gal luminescence; efflux-impaired pdr1/pdr3 knockout yeast; score 100 = 6 SD above DMSO; activity score, % at 12 µM; 300,000 compounds, 0.02% hits; AID 1875;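 active means lowest replicate activity score at least 50, where 100 means six control SD above control mean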;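 further: yeast exposed to compound for 9 h at 30 °C; higher score means more reporter readthrough which indicates perturbed polyadenylation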
DDE Tn6 FP inh: DD(E)-Tn6 binding inhibition, primary FP screen | P02675 | Fibrin DD(E) TRITC-Tn6 fluorescence polarization displacement | inhibition, % at 8.3 µM | 370,000 compounds, 0.21% hits;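 active means inhibition above a per-campaign cutoff: mean of compounds within control limits plus 3 SD, cut at about 15% in these data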;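 further: 0% = median of all compound wells on the plate and 100% = blocking peptide control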
Target sequence (P02675 whole entry, looked up): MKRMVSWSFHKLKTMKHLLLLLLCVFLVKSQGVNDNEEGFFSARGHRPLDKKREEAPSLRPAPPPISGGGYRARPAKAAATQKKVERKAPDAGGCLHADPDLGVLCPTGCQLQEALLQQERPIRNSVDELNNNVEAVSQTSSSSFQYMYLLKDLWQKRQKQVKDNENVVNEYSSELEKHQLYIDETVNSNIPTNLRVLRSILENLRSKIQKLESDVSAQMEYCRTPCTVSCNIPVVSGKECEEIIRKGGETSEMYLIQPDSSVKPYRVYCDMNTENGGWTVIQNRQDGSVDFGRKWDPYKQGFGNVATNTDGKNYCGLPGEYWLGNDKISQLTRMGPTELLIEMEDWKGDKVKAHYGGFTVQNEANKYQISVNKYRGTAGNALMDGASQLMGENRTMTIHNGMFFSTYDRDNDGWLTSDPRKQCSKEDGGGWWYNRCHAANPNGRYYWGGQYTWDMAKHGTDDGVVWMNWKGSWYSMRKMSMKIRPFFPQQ
DAGLB inh: diacylglycerol lipase beta (human) inhibition; HEK293T DAGLB membrane lysate, EnzChek fluorogenic substrate; 340,000 compounds, 0.059% hits; inhibition, % at 5.17 µM; Q8NCG7; in the data active means inhibition above about 34%;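 further: 0% = enzyme with vehicle and 100% = wells lacking enzyme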
DDE Tn7 FP inh: DD(E)-Tn7 binding inhibition, primary FP screen. P02675. FP displacement of FITC-Tn7 peptide from fibrin DD(E); 0% = median of compound wells per plate. inhibition, % at 8.3 µM. 370,000 compounds, 0.13% hits. AID 720508;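 active means inhibition above the mean of compounds falling within the control limits plus 3 SD of them, cut at about 14% in these data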;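 further: 0% = plate median of compound wells and 100% = 10 µM Aha-Tn7 peptide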
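Test system – human fibrin DD(E) · Times – 10 min preincubation, 3 h with tracer, room temperature · Detection – fluorescence polarization of the labelled Tn7 tracer · Measure – percent inhibition normalized to high-control wells · Benchmarks – high control wells with 10 µM unlabelled Aha-Tn7 peptide (full inhibition) · Repeats – singlicate testing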
SKN-1 block: C. elegans SKN-1 inhibition. inhibition, % at 21.8 µM. 360,000 compounds, 0.49% hits. C. elegans VP596 Pgst-4::GFP/RFP ratio, acrylamide-induced, 24 h;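 active means interference check ratio from 0.5 to 1.5 plus GFP to RFP signal ratio inhibition reaching or exceeding a fixed threshold, cut at about 30% in these data, passing the limit was not always enough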
DAGLB confirm: DAGLB (human) inhibition, confirmation screen | shares compounds with DAGLB inh | HEK293T DAGLB membrane lysate, EnzChek fluorogenic substrate | inhibition, % at 5.17 µM | 190 compounds, 73% hits | AID 504445;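 active means mean inhibition over triplicate wells above a set limit taken from the primary lipase screen, cut at about 34% in these data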;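 further: 0% = DAGLB with DMSO and 100% = wells lacking DAGLB enzyme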
* marks the source's active call; other numbers are inactive results; / = no result shown. Compounds with a hit are over-represented: about 0.9% of the library has one in this group of screens.

SMILES	MT1-MMP act inh	PolyA inhibitor	DDE Tn6 FP inh	DAGLB inh	DDE Tn7 FP inh	SKN-1 block	DAGLB confirm
O=[N+]([O-])c1ccc(/C=N/Nc2ccc3ccccc3c2)o1	-30	-19	-7	48*	-6	12	63*
O=C1NC(=Nc2ccccc2Cl)S/C1=C\c1cccc([N+](=O)[O-])c1O	2	-12	-4	36*	1	-9	32
Nc1ccc2c3c(cccc13)C(=O)N(c1ccccc1)C2=O	-122	4	11	-201	-3	-18	/
CN(C)c1ccc(N=Nc2ccccc2C(=O)OCC(=O)Nc2ccccc2C(F)(F)F)cc1	11	-4	-2	35*	-6	12	59*
O=C(Nc1cccc(C(F)(F)F)c1)c1cccc(NS(=O)(=O)c2ccc(O)c(C(=O)O)c2)c1	-6	16	-2	41*	-8	-10	29
Cc1ccc(C)c(NC(=O)/C(C#N)=C/c2cn(CC(=O)NCc3ccco3)c3ccccc23)c1	-8	2	0	46*	0	4	48*
Cc1ccc2c(c1)[C@H]1[C@H](CO2)[C@H](c2ccccc2)[C@]2(C)C(=O)N(Cc3ccc(Cl)cc3)CC(=O)N12	-3	/	-8	-11	-7	6	/
CC(=O)c1c(C)oc2ccc(NS(=O)(=O)c3ccc(O)c(C(=O)O)c3)cc12	4	14	-11	57*	0	-3	53*
CCN(CC)C(=O)c1ccc(C(CCOC(=O)Oc2ccccc2)c2ccc(OC)cc2)cc1 (centres undefined)	/	/	1	/	3	/	/
c1ccc2c(c1)ccc1ccccc12	4	/	4	-5	0	8	/
COC(=O)[C@H](CC(C)C)N(CCCc1cn(Cc2ccc(C)cc2)nn1)S(=O)(=O)c1ccccc1Br	/	/	0	/	-4	/	/
N#C/C(=C\c1ccc(Cl)cc1)c1nc(-c2ccco2)cs1	0	3	2	-3	1	52	/
COC[C@H]1O[C@]2(c3ccccc3)CO[C@H]1[C@@H](/C=C/c1ccccc1)C2	/	/	12	/	10	/	/
COC1=C[C@H](C(=O)NCc2ccc(Cl)cc2)C(C)C(c2ccccc2)CC1=O (some centres undefined)	/	/	1	/	2	/	/
COc1cccc(OC(C)CCN2CCC(C(O)(c3ccccc3)c3ccccc3)CC2)c1 (centres undefined)	/	/	3	/	2	/	/
COc1ccc(-n2c(COc3ccc(Cl)cc3)nnc2SCc2nc3ccccc3[nH]2)cc1	/	/	-3	/	-10	/	/
CCCc1cn(-c2ccc3c(c2)[C@]2(CC(=O)N(C)C2c2ccccc2)C(=O)N3CC(C)C)nn1 (some centres undefined)	/	/	2	/	1	/	/
O=C1CC(=C(c2ccccc2)c2ccccc2)C(=O)N1CCCCN1CCN(c2cccc(Cl)c2)CC1	-1	-4	-8	45*	-1	-5	53*
Nc1ccc2ccccc2c1N=Nc1ccccc1	20	/	-1	36*	2	29	43*
O=C(CSc1nc2ccccc2o1)N1CCCC1	2	-2	5	49*	-1	6	1
CCN1C(c2ccccc2)=C(c2ccccc2)S/C1=C/C=C1\SC(=S)N(C)C1=O	43	/	2	39*	5	55	22
CCN(C(=O)[C@H]1CC(=O)O[C@@H]1c1ccccc1)c1ccccc1	/	/	-9	/	-4	/	/
Nc1cc2c(cc1[N+](=O)[O-])-c1ccccc1C2=NO	-16	/	-6	35*	-4	-2	32
c1ccc(Nc2cccc(Nc3ccccc3)c2)cc1	6	-16	0	2	-5	10	/

Bioassay records as filed in PubChem BioAssay.
